The values below come from paper PMC8378419 (ACS chemical neuroscience, 2019).

In experiment [1] the target is T1, hD3 (Homo sapiens, UniProt P35462). As to the kind of experiment: radioligand competition, [3H]N-methylspiperone. Particulars: Cheng-Prusoff. In kind it is binding. In outline: (§1)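 Radioligand displacement used [3H]N-methylspiperone at human D3 or D4 receptors stably expressed in HEK293 cells. Samples were run in triplicate. IC50 values were converted to Ki with the Cheng–Prusoff equation and given as pKi (−logKi).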
In general terms: Displacement assays read how much labelled ligand stays bound in the presence of the test substance.

Experiment [2] concerns the target T2, hD4 (Homo sapiens, UniProt P21917).
T2 sequence (P21917 1-419): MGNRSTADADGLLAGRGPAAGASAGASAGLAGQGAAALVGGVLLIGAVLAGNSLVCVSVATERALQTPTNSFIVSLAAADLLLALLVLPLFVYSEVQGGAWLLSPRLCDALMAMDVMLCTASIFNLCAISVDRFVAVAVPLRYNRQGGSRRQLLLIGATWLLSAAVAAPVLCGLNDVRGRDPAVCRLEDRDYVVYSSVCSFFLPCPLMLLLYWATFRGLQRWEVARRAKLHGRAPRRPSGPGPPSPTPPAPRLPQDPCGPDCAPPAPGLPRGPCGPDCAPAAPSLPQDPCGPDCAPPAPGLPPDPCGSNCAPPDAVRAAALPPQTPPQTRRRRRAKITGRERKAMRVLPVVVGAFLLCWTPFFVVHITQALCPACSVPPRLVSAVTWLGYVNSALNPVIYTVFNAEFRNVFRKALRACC
As to the kind of experiment: radioligand competition, [3H]N-methylspiperone. In kind it is binding. The following applies: Cheng-Prusoff. The method, boiled down: as §1

For experiment [3], the target named is T3, 5-HT1A (Homo sapiens, UniProt P08908).
T3 sequence (P08908 1-422): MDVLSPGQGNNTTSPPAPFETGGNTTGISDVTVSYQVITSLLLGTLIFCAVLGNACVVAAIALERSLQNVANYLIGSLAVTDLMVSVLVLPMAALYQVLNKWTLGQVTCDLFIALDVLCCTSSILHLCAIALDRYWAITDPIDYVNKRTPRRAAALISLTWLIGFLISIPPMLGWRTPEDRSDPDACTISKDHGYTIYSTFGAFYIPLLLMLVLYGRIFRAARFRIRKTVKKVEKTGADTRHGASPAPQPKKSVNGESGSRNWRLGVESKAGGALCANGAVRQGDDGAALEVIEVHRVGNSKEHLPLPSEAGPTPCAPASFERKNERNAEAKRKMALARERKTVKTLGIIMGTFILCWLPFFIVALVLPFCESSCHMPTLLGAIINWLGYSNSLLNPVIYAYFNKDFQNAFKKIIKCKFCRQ
Kind of experiment: radioligand competition, [3H]8-OH-DPAT. The class given is binding. The following applies: Cheng-Prusoff. The method, boiled down: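 Human cloned 5-HT1A receptors expressed in HeLa cells were labelled with [3H]8-OH-DPAT and displaced by the test compound. Each experiment was run in triplicate.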

Experiment [4] concerns the target T4, α1a-AR (Homo sapiens, UniProt P35348).
T4 sequence (P35348 1-466): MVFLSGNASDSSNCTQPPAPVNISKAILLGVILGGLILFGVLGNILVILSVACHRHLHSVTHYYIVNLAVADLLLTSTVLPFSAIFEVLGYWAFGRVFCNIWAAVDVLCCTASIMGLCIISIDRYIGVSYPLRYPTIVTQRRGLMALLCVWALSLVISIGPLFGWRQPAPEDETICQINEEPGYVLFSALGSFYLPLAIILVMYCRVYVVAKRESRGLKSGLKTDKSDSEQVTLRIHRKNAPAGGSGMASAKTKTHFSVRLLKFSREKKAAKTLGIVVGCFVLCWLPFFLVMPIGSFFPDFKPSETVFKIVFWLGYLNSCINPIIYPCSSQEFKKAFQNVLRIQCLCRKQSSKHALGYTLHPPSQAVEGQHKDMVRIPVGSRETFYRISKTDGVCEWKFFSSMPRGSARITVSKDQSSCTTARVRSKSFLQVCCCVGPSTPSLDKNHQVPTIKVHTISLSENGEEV
As to the kind of experiment: radioligand competition, [3H]prazosin. In kind it is binding. The following applies: Cheng-Prusoff. The method, boiled down:
(§2)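 Binding was measured with [3H]prazosin on cloned human α1-adrenoceptor subtypes expressed in CHO cells. Each experiment was run in triplicate.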

Experiment [5] addresses T5, α1d-AR (Homo sapiens, UniProt P25100).
T5 sequence (P25100 1-572): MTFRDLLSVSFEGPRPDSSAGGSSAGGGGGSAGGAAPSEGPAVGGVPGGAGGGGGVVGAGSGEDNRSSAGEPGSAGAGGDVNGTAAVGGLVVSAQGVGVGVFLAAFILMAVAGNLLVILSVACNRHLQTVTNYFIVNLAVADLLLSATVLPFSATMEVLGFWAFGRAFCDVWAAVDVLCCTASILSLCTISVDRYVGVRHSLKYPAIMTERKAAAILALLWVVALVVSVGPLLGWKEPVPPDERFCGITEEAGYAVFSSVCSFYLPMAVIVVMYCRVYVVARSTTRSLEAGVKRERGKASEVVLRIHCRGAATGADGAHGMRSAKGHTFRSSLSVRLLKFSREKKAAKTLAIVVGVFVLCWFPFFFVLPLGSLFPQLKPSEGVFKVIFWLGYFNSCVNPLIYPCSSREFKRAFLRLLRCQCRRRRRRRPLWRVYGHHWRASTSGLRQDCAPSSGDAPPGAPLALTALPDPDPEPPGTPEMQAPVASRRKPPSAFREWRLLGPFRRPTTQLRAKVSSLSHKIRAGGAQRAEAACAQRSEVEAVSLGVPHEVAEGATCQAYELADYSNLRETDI
Kind of experiment: radioligand competition, [3H]prazosin. In kind it is binding. Particulars: Cheng-Prusoff. The method, boiled down:
as §2

For experiment [6], the target named is T6, α1b-AR (Homo sapiens, UniProt P35368).
T6 sequence (P35368 1-520): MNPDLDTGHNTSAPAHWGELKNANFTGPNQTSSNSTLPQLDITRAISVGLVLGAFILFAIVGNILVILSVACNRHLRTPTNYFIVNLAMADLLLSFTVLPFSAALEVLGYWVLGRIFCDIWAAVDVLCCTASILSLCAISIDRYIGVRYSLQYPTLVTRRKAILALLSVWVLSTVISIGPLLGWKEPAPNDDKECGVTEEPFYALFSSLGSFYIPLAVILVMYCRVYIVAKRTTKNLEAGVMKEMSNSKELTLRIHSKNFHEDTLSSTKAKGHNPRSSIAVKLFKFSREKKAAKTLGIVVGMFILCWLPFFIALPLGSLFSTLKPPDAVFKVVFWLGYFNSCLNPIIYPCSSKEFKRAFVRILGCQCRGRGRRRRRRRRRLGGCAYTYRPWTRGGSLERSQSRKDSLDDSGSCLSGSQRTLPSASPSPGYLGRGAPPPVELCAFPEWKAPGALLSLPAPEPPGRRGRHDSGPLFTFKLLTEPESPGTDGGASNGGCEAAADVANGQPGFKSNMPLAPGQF
As to the kind of experiment: radioligand competition, [3H]prazosin. In kind it is binding. Particulars: Cheng-Prusoff. The method, boiled down: as §2

The target of experiment [7] is T3, 5-HT1A. As to the kind of experiment: […]GTPγS binding. The class given is biochemical. Particulars: agonist.
In experiment [8] the target is T1, hD3. As to the kind of experiment: mitogenesis assay. The following applies: full agonist. The class given is cell-based.
In experiment [9] the target is D1 (Homo sapiens, UniProt P21728). Kind of experiment: cAMP assay. The class given is cell-based. The following applies: antagonist. A general note: cAMP levels reflect the balance of adenylyl cyclase and phosphodiesterase activity.
D1, sequence (P21728 whole entry): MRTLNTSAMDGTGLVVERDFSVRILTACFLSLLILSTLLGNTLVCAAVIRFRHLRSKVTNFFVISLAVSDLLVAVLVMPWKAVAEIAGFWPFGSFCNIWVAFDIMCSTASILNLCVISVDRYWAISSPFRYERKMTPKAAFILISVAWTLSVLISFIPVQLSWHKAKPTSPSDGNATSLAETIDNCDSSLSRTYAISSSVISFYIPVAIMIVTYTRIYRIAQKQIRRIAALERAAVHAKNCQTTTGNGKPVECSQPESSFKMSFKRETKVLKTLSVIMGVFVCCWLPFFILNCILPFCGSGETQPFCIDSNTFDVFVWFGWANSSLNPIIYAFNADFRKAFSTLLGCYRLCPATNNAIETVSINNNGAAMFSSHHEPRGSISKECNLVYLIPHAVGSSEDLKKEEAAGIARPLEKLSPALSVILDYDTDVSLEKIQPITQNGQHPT

T1 sequence (P35462 whole entry): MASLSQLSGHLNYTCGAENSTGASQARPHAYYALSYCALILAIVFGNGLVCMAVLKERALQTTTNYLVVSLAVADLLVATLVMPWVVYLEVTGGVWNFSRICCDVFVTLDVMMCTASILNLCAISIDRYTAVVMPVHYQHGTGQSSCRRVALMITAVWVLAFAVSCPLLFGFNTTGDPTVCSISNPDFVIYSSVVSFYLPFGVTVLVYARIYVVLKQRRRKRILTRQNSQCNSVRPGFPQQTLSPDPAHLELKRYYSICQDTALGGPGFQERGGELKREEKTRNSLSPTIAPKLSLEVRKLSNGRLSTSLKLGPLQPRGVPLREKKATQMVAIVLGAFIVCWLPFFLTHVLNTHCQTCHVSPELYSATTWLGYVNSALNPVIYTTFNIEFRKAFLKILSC

`COc1cccc(OC)c1OCCNCC1COCC(c2ccccc2)(c2ccccc2)O1` (centres unmarked) [compound 2, 2]: in experiment [1], the “pKi, human cloned receptor / D3” value stood at 6.34. The “pKi, human cloned receptor / D4” value in experiment [2] is given as 5.77.
Consider `c1ccc(OCCNCC2COCC(c3ccccc3)(c3ccccc3)O2)cc1` (centres unmarked) [compound 4, N-((6,6-diphenyl-1,4-dioxan-2-yl)methyl)-2-phenoxyethan-1-amine], for which the “pKi, human cloned receptor / D3” value in [1] is given as 7.92.
Regarding `COc1cccc(OCCNCC2COCC(c3ccccc3)(c3ccccc3)O2)c1` (centres unmarked) [compound 7, N-((6,6-Diphenyl-1,4-dioxan-2-yl)methyl)-2-(3-methoxyphenoxy)ethanamine], in experiment [1], the “pKi, human cloned receptor / D3” value came out at 7.37. For the same compound, the “pKi, human cloned receptor / 5-HT1A” value in [3] was found to be 8.91. In [2], the “pKi, human cloned receptor / D4” value was determined as 6.45. Moreover, the “pKi, human cloned receptor / α1 ^a” value in experiment [4] was determined as 6.41. In addition, the “pKi, human cloned receptor / α1 ^d” value in experiment [5] was 6.98. For the same compound, the “pKi, human cloned receptor / D2” value in experiment [6] is less than 6.
As for `Oc1cccc(OCCNCC2COCC(c3ccccc3)(c3ccccc3)O2)c1` (centres unmarked) [compound 8, 3-(2-(((6,6-Diphenyl-1,4-dioxan-2-yl)methyl)amino)ethoxy)phenol], the “Functional profile of 8 / pEC50 (pIC50)” value in [7] is on record as 8.28 ± 0.15; in experiment [8], 8.99 ± 0.09; in [9], 5.49 ± 0.10. For the same compound, the “pKi, human cloned receptor / α1 ^a” value in experiment [4] and in [6] was less than 6 each time. The “pKi, human cloned receptor / α1 ^d” value in experiment [5] amounted to 6.56.
Turning to `COc1ccc(OCCNCC2COCC(c3ccccc3)(c3ccccc3)O2)cc1` (centres unmarked) [compound 9, N-((6,6-Diphenyl-1,4-dioxan-2-yl)methyl)-2-(4-methoxyphenoxy)ethanamine], the “pKi, human cloned receptor / D3” value in [1] is 6.41; in experiment [4], less than 6; in experiment [5] it was less than 6; in experiment [6] it was less than 6. In addition, the “pKi, human cloned receptor / 5-HT1A” value in experiment [3] turned out to be 7.17. Further, in experiment [2], the “pKi, human cloned receptor / D4” value turned out to be 6.45.
As for `Oc1ccc(OCCNCC2COCC(c3ccccc3)(c3ccccc3)O2)cc1` (centres unmarked) [compound 10, 10], the “pKi, human cloned receptor / D3” value in experiment [1] worked out at 7.37. For the same compound, the “pKi, human cloned receptor / 5-HT1A” value in experiment [3] is given as 7.59. For the same compound, the “pKi, human cloned receptor / D4” value in experiment [2] is 6.49. In addition, the “pKi, human cloned receptor / α1 ^a” value in experiment [4] is 6.56. Also, in [5], the “pKi, human cloned receptor / α1 ^d” value came out at 7.01. Also, the “pKi, human cloned receptor / D2” value in [6] is on record as less than 6.
On to `COc1cccc(OCCNCC2COCC(c3ccccc3)(c3ccccc3)O2)c1OC` (centres unmarked) [compound 11, 2-(2,3-Dimethoxyphenoxy)-N-((6,6-diphenyl-1,4-dioxan-2-yl)methyl)ethanamine], for which the “pKi, human cloned receptor / D3” value in [1] stood at 6.79. In [2], the “pKi, human cloned receptor / D4” value is recorded as 6.87.
As to `COc1ccc(OCCNCC2COCC(c3ccccc3)(c3ccccc3)O2)cc1OC` (centres unmarked) [compound 12, 2-(3,4-Dimethoxyphenoxy)-N-((6,6-diphenyl-1,4-dioxan-2-yl)methyl)ethanamine], the “pKi, human cloned receptor / D3” value in experiment [1] is 6.10; in [4] it was less than 6; in experiment [5], less than 6; in experiment [6], less than 6. For the same compound, the “pKi, human cloned receptor / 5-HT1A” value in experiment [3] was determined as 7.71. In addition, in [2], the “pKi, human cloned receptor / D4” value amounted to 5.84.
Consider `c1ccc(C2(c3ccccc3)COCC(CNCCOc3ccc4c(c3)OCO4)O2)cc1` (centres unmarked) [compound 13, 2-(Benzo[d][1,3]dioxol-5-yloxy)-N-((6,6-diphenyl-1,4-dioxan-2-yl)methyl)ethanamine], for which the “pKi, human cloned receptor / D3” value in experiment [1] was 6.99. The “pKi, human cloned receptor / 5-HT1A” value in experiment [3] was 8.04. The “pKi, human cloned receptor / D4” value in experiment [2] is listed as 6.79. Besides, the “pKi, human cloned receptor / α1 ^a” value in [4] worked out at 6.32. The “pKi, human cloned receptor / α1 ^d” value in experiment [5] came out at 6.81. In [6], the “pKi, human cloned receptor / D2” value is listed as less than 6.
